The list is not random: actives were taken first. Their share in the collection is about 5.1%.
APP 5'UTR act: activators of APP 5'UTR luciferase reporter, primary screen, SH-SY5Y cells | SH-SY5Y APP 5'UTR luciferase reporter, luminescence; zero percent = DMSO vehicle wells | activation, % at 2 µM | 1% of 190,000 active | AID 1276, 2008;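 active means activation above a set limit, based on mean plus 3 SD of controls, cut at about 140% in these data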
STAT1 act: STAT1 signaling activators, primary screen, cell-based, HTS, luciferase reporter | activation (% of control), % at 5.5 µM | NIH 3T3 STAT1-luciferase reporter, IFN-gamma, luminescence; 100% = IFN-gamma alone, no compound | 2.6% of 200,000 active;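 active means activation above the screen-wide mean activation plus 3 SD, cut at about 130% in these data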;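 further: raw ratio to IFN-gamma control signal so 100% means no change and 0% no light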
STAT3 blocker: IL-6 driven STAT3 reporter inhibitors, primary screen, U3A cells, luciferase, luminescence, MLSCN library; IL-6 STAT3-luciferase reporter; host cell line lacks STAT1; inhibition, % at 5.5 µM; 0.89% of 190,000 active; AID 862, 2007;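 active means inhibition above the mean inhibition across all screened compounds plus 3 SD, cut at about 44% in these data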;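 further: 0% = DMSO only wells and 100% = 100 µM nifuroxazide control wells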
STAT3 activator: IL-6 driven STAT3 reporter potentiators, primary screen, U3A cells, luciferase, luminescence, MLSCN library. 0.91% of 190,000 active. AID 871, 2007. activation (% of control), % at 5.6 µM. IL-6 STAT3-luciferase reporter; 100% = signal with IL-6 EC80 alone;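 active means activation above the screen-wide mean of compound activation plus 3 SD, cut at about 130% in these data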;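 further: 0% = background luminescence of wells with medium and substrate only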
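System – human U3A cells carrying STAT3-luciferase construct · Probe or stimulus – Interleukin-6, 33 ng/mL · Schedule – compound 1 h, then IL-6 6 h at 37 °C · Signal – luminescence from STAT3-driven luciferase reporter · Evaluation – percent of IL-6-only median luminescence · Benchmarks – IL-6-only high control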
NF-kB neuron act: activators of NF-kB expression in neurons, primary screen, cell-based, HTS. human neuronal cells, NF-kB reporter expression; active compounds read high. fold change at 12.5 µM. 1.6% of 190,000 active. AID 1239, 2008; in the data active means fold change above about 3.3
STAT1 inh: STAT1 signaling inhibitors, primary screen, cell-based, HTS, luciferase reporter | NIH 3T3 STAT1-luciferase reporter, IFN-gamma, luminescence | inhibition, % at 5.5 µM | 0.35% of 200,000 active;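 active means inhibition above a set limit, the mean inhibition across all tested compounds plus 3 SD, cut at about 34% in these data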;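 further: 0% = IFN-gamma with DMSO and 100% = IFN-gamma with 300 µM nifuroxazide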
STAT1 activ conf: STAT1 signaling activators, confirmation, cell-based, HTS, luciferase reporter. activation (% of control), % at 5.7 µM. 97% of 1,200 active. shares compounds with STAT1 act. NIH 3T3 STAT1-luciferase reporter, IFN-gamma potentiation, luminescence; 100% = IFN-gamma EC80 alone, no compound. AID 1262, 2008;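 active means activation above a set limit carried over from the earlier primary STAT1 screen, cut at about 140% in these data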;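 further: simple ratio to median IFN-gamma plus DMSO wells so 0% means no light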
NFkB act STAT1ct: NF-kB reporter activators, TNF-alpha stimulated, counter-screen for STAT1 activator project, cell-based, HEK293T, luciferase luminescence | shares compounds with STAT1 act | 100% = TNF-alpha with vehicle only | activation (% of control), % at 5.7 µM | 43% of 1,200 active | AID 1306, 2008;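 active means activation above the mean of solvent-only control wells plus 3 SD, set per campaign, cut at about 130% in these data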;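 further: TNF-alpha given at a submaximal dose yielding about 80% of full reporter signal; values are well signal over median control so 100% means no change and 0% no light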
STAT3 act STAT1c: STAT3 reporter activation by STAT1 hits, confirmation, counter-screen for STAT1 activator project, U3A cells, luciferase, luminescence; shares compounds with STAT1 act; IL-6; cells lack STAT1; 100 = IL-6 alone, no compound effect; activation (% of control), % at 5.7 µM; 46% of 1,200 active; AID 1316, 2008;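 active means activation above the solvent-only control well mean plus 3 SD, set per plate batch, cut at about 110% in these data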;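 further: 0% = no luminescence and 100% = median IL-6 plus DMSO wells; higher means more STAT3 reporter activation so hits are non-selective activators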
* = called active by the depositor; · = not tested or not shown.

SMILES	APP 5'UTR act	STAT1 act	STAT3 blocker	STAT3 activator	NF-kB neuron act	STAT1 inh	STAT1 activ conf	NFkB act STAT1ct	STAT3 act STAT1c
Cc1ccc2nc(-c3ccc(NC(=O)CN(c4ccccc4C)S(C)(=O)=O)cc3)sc2c1	195*	153*	-7	110	3.9*	-59	218*	130	109
COc1ccc(OCCSc2ncccn2)cc1	160*	154*	0	102	4.1*	-51	181*	127	120*
Nc1cccn2c(-c3ccc(Cl)c(Cl)c3)cnc12	211*	151*	-15	115	12*	-55	102	131	159*
CC1=NN(C(=O)c2ccc(C)o2)C(O)(c2ccccc2)C1 (centres undefined)	49	159*	-6	108	1	-67	109	103	94
Cc1ccc(NS(=O)(=O)c2ccc(NC(=O)C(C)Sc3ccc(Cl)cc3)cc2)c(C)c1 (centres undefined)	18	101	-9	107	0.77	-1	·	·	·
O=C(/C=C/c1cccc(F)c1)Nc1nccs1	104	151*	12	96	3.6*	-55	175*	137*	112*
Cc1sc2ncnc(SCC(=O)NNC(=O)COc3cccc4ccccc34)c2c1C	-6	98	10	98	0.98	2	·	·	·
O=C(c1ccc(C(=O)N2CCCc3ccccc32)s1)N1CCCc2ccccc21	8	104	20	84	0.66	-4	·	·	·
CCOC(=O)C1=C(CSc2nc(CC)c(C)cc2C#N)OC(N)=C(C#N)C1c1ccccc1 (centres undefined)	11	87	4	102	0.96	14	·	·	·
CCOC(=O)CNC(=O)CSc1ncnc2c1nnn2-c1ccc(F)cc1	-5	97	10	96	1.7	4	·	·	·
CCc1nc(-c2ccc(C)nc2OC)no1	-17	103	0	100	0.95	1	·	·	·
COc1ccc(C(=O)Nc2ccc3nc(C)sc3c2)cc1OC	27	118	3	99	0.97	-20	·	·	·
COc1ccccc1-c1nn2c(-c3ccco3)nnc2s1	44	172*	13	90	1.4	-79	192*	138*	108
COc1ccc(S(=O)(=O)N2CCCCC2)cc1NC(=O)c1ccc2c(c1)OCO2	-14	98	8	95	0.98	2	·	·	·
COC(=O)c1sccc1NC(=S)Nc1ccc(F)cc1	-3	90	12	92	1.2	11	·	·	·
COc1ccccc1N1C(=O)c2cccc3c(C(=O)O)ccc(c23)C1=O	-5	90	6	100	1.2	11	·	·	·
Cc1cc(C)cc(NC(=O)c2ccccc2CC[N+](=O)[O-])c1	9	107	-8	109	1.1	-8	·	·	·
Cc1ccccc1/C=C1\CCCc2ccccc2C1=O	116	158*	8	92	5.7*	-63	195*	137*	110
CN(c1ccccc1)c1ccc(/C=N/N2CCOCC2)cc1	97	172*	4	99	6.8*	-81	197*	129	108
Cc1cc(C(=O)CN2CCC(C)CC2)c(C)n1-c1ccc(F)cc1	136*	157*	-7	106	0.74	-63	164*	132	118*
c1ccc(CSc2ccc(-c3cccs3)nn2)cc1	124	165*	11	92	4.8*	-72	184*	134*	99
COc1ccc(N=Cc2sc(O)c3ccccc23)cc1	214*	173*	-1	103	13*	-82	331*	154*	104
CC(Sc1ncc(C(F)(F)F)cc1Cl)C(=O)NCC1CCCO1 (centres undefined)	2	96	0	105	0.99	2	·	·	·
CSc1nncn1/N=C/c1ccc([N+](=O)[O-])cc1	-2	98	-5	111	1	1	·	·	·
Nc1ccccc1Nc1cc(-c2ccccc2)[nH]n1	18	225*	31	75	4.7*	-134	179*	83	92
SMILES	APP 5'UTR act	STAT1 act	STAT3 blocker	STAT3 activator	NF-kB neuron act	STAT1 inh	STAT1 activ conf	NFkB act STAT1ct	STAT3 act STAT1c
O=C(Nc1ccc(N2CCCCC2)cc1)c1ccc(F)cc1	113	162*	39	69	2.5	-68	216*	130	102
C/C(=N/NC(=O)c1ccoc1C)c1cccc(NC(=O)C(F)(F)F)c1	52	156*	-6	106	1.6	-63	116	109	96
COC(=O)CNC(=O)C1(C)C=CCN1C(=O)c1ccccc1 (centres undefined)	10	122	-8	104	2.1	-24	·	·	·
O=C(O)/C=C\C(=O)Nc1ccccc1C#Cc1ccc(Br)cc1	158*	159*	-2	111	8*	-65	131*	130	95
COC(=O)c1cc(NC(=O)c2ccccc2)c(=O)oc1C/C=N\OCc1ccc(Cl)cc1Cl	3	106	13	94	1.1	-6	·	·	·
CC(NC(=O)COC(=O)/C=C/c1ccc(Cl)cc1)c1ccccc1 (centres undefined)	-10	92	6	99	1.2	10	·	·	·
CCCCn1cnc2sc(-c3ccccc3)cc2c1=O	0	162*	-13	114	5.9*	-69	218*	150*	111*
Cc1cc(NC(=O)CCC(=O)N(c2ccccc2)C(C(=O)NCC2CCCO2)c2cccnc2)no1 (centres undefined)	-2	99	-18	120	1	2	·	·	·
Cc1ccc(-c2ccc(CCC(=O)O)n2C(C)C)cc1	6	151*	8	97	0.84	-57	106	113	101
C/C(=N\NC(=O)c1c[nH]c2ccccc12)c1ccccn1	-47	157*	12	96	0.92	-64	198*	120	105
CC(C)CCN1CCN(C2CSCCSC2)CC1CCO (centres undefined)	-12	103	6	97	1	-5	·	·	·

High-throughput results deposited in PubChem BioAssay by several laboratories.
